These results are taken from ChEMBL document CHEMBL3272207, “Structure-activity relationship in cinnamamides. 2. Synthesis and pharmacological evaluation of some (E)- and (Z)-N-alkyl-alpha, beta-dimethylcinnamamides substituted on the phenyl group” (J Med Chem, 1977).

Active and inactive are the calls of the source. The rule behind the calls is not given here.

Data set [1] has as its system Mus musculus. Briefly: Behavioral toxicity in po dosed albino Icem-CET (SPF Caw) mouse assessed as reduction in locomotor activity by Irwin's test. Format: organism-based. To be noted: in vivo.
Data set [2] has as its system Mus musculus. Briefly: Behavioral toxicity in albino Icem-CET (SPF Caw) mouse assessed as tremor at 200 to 800 mg/kg, po measured after 90 mins by Irwin's test. Format: organism-based. Details: dose 200-800 mg/kg, route oral. The conditions noted are these: in vivo, 1.5 h.
Data set [3] has as its system Mus musculus. Briefly: Behavioral toxicity in po dosed albino Icem-CET (SPF Caw) mouse assessed as tremors by Irwin's test. Format: organism-based. The conditions noted are these: in vivo.
In data set [4] the test system is Mus musculus. In words: Behavioral toxicity in albino Icem-CET (SPF Caw) mouse assessed as twitches at 200 to 800 mg/kg, po measured after 90 mins by Irwin's test. The format is organism-based. Set-up: dose 200-800 mg/kg, route oral. To be noted: in vivo, 1.5 h.
Data set [5] has as its system Mus musculus. Briefly: Toxicity in albino Icem-CET (SPF Caw) mouse assessed as clonic type convulsion at 200 to 800 mg/kg, po measured after 90 mins by Irwin's test. Set-up: dose 200-800 mg/kg, route oral. To be noted: in vivo, 1.5 h. Format: organism-based.
Data set [6] concerns Mus musculus. In words: Behavioral toxicity in albino Icem-CET (SPF Caw) mouse assessed as positional passivity at 25 to 800 mg/kg, po measured up to 90 mins by Irwin's test. Format: organism-based. Set-up: dose 25-800 mg/kg, route oral. To be noted: in vivo, 1.5 h.
Data set [7] can be described thus: Toxicity in po dosed albino Icem-CET (SPF Caw) mouse assessed as mortality measured after 24 to 72 hrs. To be noted: in vivo. Format: organism-based.
For data set [8], the system named is Mus musculus. In words: Behavioral toxicity in po dosed albino Icem-CET (SPF Caw) mouse assessed as positional passivity by Irwin's test. The format is organism-based. The conditions noted are these: in vivo.
The subject of data set [9] is Mus musculus. In words: Anticonvulsant activity in po dosed albino Icem-CET (SPF Caw) mouse assessed as inhibition of pentylenetetrazole-induced maximal extensor seizures compound administered 30 mins prior challenge. The format is functional. The method, boiled down: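 Pentylenetetrazole antagonism in male Icem-CET (SPF Caw) mice, 17-22 g, fasted 9 h. Compound in 0.5% Methocel was given by gavage (0.2 ml/10 g) at 4-5 doses, 20 mice per dose, 30 min before pentylenetetrazole 130 mg/kg ip. Prevention of maximal extensor seizures was scored. ED50 was calculated by probit analysis, with fiducial limits at p = 0.05.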

A short description of data set [10]: Behavioral toxicity in po dosed albino Icem-CET (SPF Caw) mouse measured up to 7 days by Irwin's test. The conditions noted are these: in vivo. The format is organism-based.
In data set [11] the test system is Mus musculus. In words: Toxicity in po dosed albino Icem-CET (SPF Caw) mouse assessed as impairment of corneal reflexes by Irwin's test. The format is organism-based, Cornea. The conditions noted are these: in vivo.
In data set [12] the test system is Mus musculus. Briefly: Anticonvulsant activity in albino Icem-CET (SPF Caw) mouse assessed as inhibition of pentylenetetrazole-induced maximal extensor seizures at 100 mg/kg, po administered 30 mins prior challenge. Details: dose 100 mg/kg. Format: functional, organism-based. Summed up:
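Single-dose screen at 100 mg/kg by gavage in 0.5% Methocel in fasted male Icem-CET (SPF Caw) mice, 17-22 g. Dosing was 30 min before pentylenetetrazole 130 mg/kg ip, and prevention of maximal extensor seizures was scored.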

Data set [13] relates to Mus musculus. In words: Behavioral toxicity in albino Icem-CET (SPF Caw) mouse assessed as positional passivity at 25 to 800 mg/kg, po by Irwin's test. The conditions noted are these: in vivo. Details: dose 25-800 mg/kg, route oral. Format: organism-based.
Data set [14] has as its system Mus musculus. Briefly: Toxicity in po dosed albino Icem-CET (SPF Caw) mouse assessed as impairment of pinna by Irwin's test. The format is organism-based. The conditions noted are these: in vivo.
The subject of data set [15] is Mus musculus. In words: Behavioral toxicity in albino Icem-CET (SPF Caw) mouse assessed as reduction in locomotor activity at 25 to 800 mg/kg, po by Irwin's test. The format is organism-based. Details: dose 25-800 mg/kg, route oral. The conditions noted are these: in vivo.
The subject of data set [16] is Mus musculus. Briefly: Toxicity in po dosed albino Icem-CET (SPF Caw) mouse assessed as clonic type convulsion by Irwin's test. Format: organism-based. The conditions noted are these: in vivo. The method, boiled down:
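Irwin test in fasted (9 h) male Icem-CET (SPF Caw) mice, 17-22 g. Oral gavage of a 0.5% Methocel suspension at screening doses of 25-800 mg/kg. Clonic-type convulsions were scored as the minimum effective dose.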

The subject of data set [17] is Mus musculus. Briefly: Behavioral toxicity in albino Icem-CET (SPF Caw) mouse assessed as clonic type convulsion at 25 to 800 mg/kg, po by Irwin's test. The format is organism-based. Details: dose 25-800 mg/kg, route oral. The conditions noted are these: in vivo.
For data set [18], the system named is Mus musculus. Briefly: Behavioral toxicity in albino Icem-CET (SPF Caw) mouse assessed as tremors at 25 to 800 mg/kg, po by Irwin's test. Format: organism-based. Set-up: dose 25-800 mg/kg, route oral. The conditions noted are these: in vivo.
Data set [19] concerns Mus musculus. In words: Behavioral toxicity in po dosed albino Icem-CET (SPF Caw) mouse assessed as excitement at 25 to 100 mg/kg, po measured up to 30 mins post dose by Irwin's test. The format is organism-based. Set-up: dose 25-100 mg/kg, route oral. To be noted: in vivo, 0.5 h.

What is called ED50 is the dose at which the effect has come halfway, by size or by number of responders. Turning to `O=C1NC(=O)C(c2ccccc2)(c2ccccc2)N1` [PHENYTOIN], the ED50 in the data set on Mus musculus [1] amounted to 150 mg/kg; with Mus musculus [3], 250 mg/kg. Further, the Activity entry in the data set on Mus musculus [2], with Mus musculus [4], in the data set with Mus musculus [5] and with Mus musculus [6] was “Non-toxic” throughout.

The LD50 is the dose at which mortality reaches 50%. On to `C#CCNC(=O)/C(C)=C(\C)c1ccc(Cl)cc1`, for which the ED50 turned out to be 60 mg/kg in the data set with Mus musculus [1], 200 mg/kg with Mus musculus [3] and 400 mg/kg with Mus musculus [8]. Further, the LD50 in data set [7] was found to be 140 mg/kg.

Regarding `C/C(C(=O)NC1CC1)=C(/C)c1ccc(Br)cc1`, the ED50 in the data set on Mus musculus [1] was 100 mg/kg; with Mus musculus [3] it was 130 mg/kg; in the data set with Mus musculus [8], 600 mg/kg; in the data set on Mus musculus [9], 8.2 mg/kg. For the same compound, the LD50 in data set [7] was 200 mg/kg.

Consider `C/C(C(=O)NC1CC1)=C(\C)c1ccc(F)cc1`, for which the LD50 at 168 h in data set [10] is 450 mg/kg. Also, in the data set with Mus musculus [3], the ED50 worked out at 600 mg/kg. In addition, the Activity entry in the data set with Mus musculus [11] was “Toxic”; in the data set on Mus musculus [13], “Non-toxic”; in the data set on Mus musculus [14], “Toxic”; with Mus musculus [15] it was “Non-toxic”. In addition, the result in the data set with Mus musculus [12] was inactive. In addition, in the data set on Mus musculus [16], the MED came to 800 mg/kg.

`C=CCNC(=O)/C(C)=C(/C)c1ccc(Br)cc1` gave an LD50 at 168 h in [10] of 600 mg/kg. The ED50 in the data set on Mus musculus [1] came to 400 mg/kg. The Activity entry in the data set with Mus musculus [17], in the data set on Mus musculus [13] and in the data set on Mus musculus [18] was “Non-toxic” throughout. Besides, the result in the data set on Mus musculus [12] was inactive.

In the case of `CCC1(c2ccccc2)C(=O)N=C([O-])NC1=O.[Na+]` (centres undefined) [PHENOBARBITAL SODIUM], the Activity result in the data set with Mus musculus [19] is on record as “Toxic”. The same compound gave an LD50 at 168 h in data set [10] of 290 mg/kg. In addition, the ED50 was determined as 180 mg/kg with Mus musculus [1], 110 mg/kg with Mus musculus [3] and 180 mg/kg with Mus musculus [8].
